The conditions of data set [1]: cited from earlier work.
Data set [2] has as its system patients with type 1 and type 2 diabetes. Particulars: phase II, patients previously treated with other basal insulins; cited from earlier work.
The conditions of data set [3]: cited from earlier work. This is another data set of the same source.
For data set [4], the system named is conscious dogs. Description: Euglycemic clamp with tracer and hepatic balance measurements in conscious dogs. Particulars: control group (regular human insulin 0.11 nmol/kg/h iv, n=6). Type of data set: in vivo, dog. In outline:
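Conscious dogs had 30 min of basal sampling (90–120 min), then a 5-h euglycemic clamp (120–420 min). Somatostatin and regular human insulin (no priming dose) were given by peripheral vein, glucagon intraportally at basal 0.5 ng ⋅ kg−1 ⋅ min−1, and glucose infused to hold euglycemia. [3H]glucose tracer; Ra from Mari circulatory model; hepatic organ-balance calculations; triglycerides assayed spectrophotometrically; n = 6.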

Data set [5] can be described thus: Plasma insulin / serum LY concentrations and organ extraction during the clamp. It counts as in vivo, dog.
Where [6] appears, read: regular insulin 0.11 nmol/kg/h iv during the clamp, dog.

For insulin degludec, the “T1/2 relative to that of glargine” value in data set [1] was “approximately two times”.
In the case of insulin glargine, the Body weight change entry in data set [2] is “modest weight gain”.
Regarding “insulin: endogenously secreted insulin to which the liver is exposed”, the “Hepatic extraction of the insulin to which the liver is exposed” value in data set [3] is 50–60%.
On to “regular insulin: regular human insulin infused via peripheral vein in the control group”, for which, in data set [4], the “Change from baseline in net hepatic glucose balance by 420 min” value came to 10.3 ± 1.4 µmol ⋅ kg^-1 ⋅ min^−1, the “Fall of arterial plasma triglyceride concentration below baseline by 420 min” value was ~ 40%, the “Increase in non-HGU over the basal rate in the final hour” value is 11.1 ± 4.5 µmol ⋅ kg^−1 ⋅ min^−1 and the “Time to NEFA nadir after the start of the clamp period” value was ≤ 90 min. For the same substance, the “Nadir of NEFA concentrations” value in data set [4] (arterial plasma) worked out at 271 ± 57 µmol/L. The “Fall from basal in endogenous glucose Ra by the final hour” value in data set [4] (tracer-determined) was 8.9 ± 1.9 µmol ⋅ kg^−1 ⋅ min^−1. The “Portal vein insulin concentration during the clamp” value in data set [5] (control group (regular human insulin 0.11 nmol/kg/h iv, n=6)) is ~ 50 % of basal. In data set [5] (setting [6]), this substance returned a Fractional hepatic extraction of 50 ± 3% and a Fractional renal extraction of 61 ± 3%.

The record behind these values is publication PMC5361402 (Diabetes, 2014).
